Published values of several laboratories.
Target: Kappa-type opioid receptor (OPRK1, Homo sapiens, UniProt P41145)

SMILES	assay	quantity	result
OC[C@@]12C[C@@H]1[C@@H](n1cnc3c(NC(C4CCCC4)C4CCCC4)nc(Cl)nc31)[C@H](O)[C@@H]2O	cell-free assay, radioligand	Ki	0.11 µM
O[C@@H]1[C@H](O)[C@@H]2C[C@@H]2[C@H]1n1cnc2c(NCCc3ccccc3)nc(C#Cc3ccccc3)nc21	cell-free assay	Ki	> 10 µM
Cc1nccc2c1c(=O)n(C)c1cc(OC[C@@H](N)CC(C)C)c(C#N)cc21	cell-free assay	IC50	29 µM
CCCCN1CCC(COC(=O)c2ccc(N)c(OCF)c2)CC1	cell-free assay, radioligand	Ki	> 10 µM
CCOCc1nc(O)c(-c2nnc(Cc3ccc(Cl)cn3)o2)c(O)c1-c1c(OC)cccc1OC	ligand displacement, radioligand	IC50	> 30 µM
Clc1ccc(CSc2nnc(-c3ccccn3)n2Cc2cccs2)cc1Cl	β-arrestin recruitment, agonist, imaging	EC50	0.39 µM
CNC(=O)[C@@]12C[C@@H]1[C@@H](n1cnc3c(NC)cc(C#Cc4ccc(Cl)s4)nc31)[C@H](O)[C@@H]2O	cell-free assay	Ki	> 10 µM
Cc1cc(C)nc(C(=O)NC[C@@H]2CCCN(Cc3ccc(F)c(F)c3)C2)c1	cell-free assay	Ki	6.46 µM
OCCCN1CC[C@@H]2C[C@H]1c1cc(-c3ccc(C(F)(F)F)cc3)ccc12	ligand displacement, radioligand	Ki	7.09 µM
Cc1ccc(C(=O)NCC2CCN(Cc3ccc(C(C)C)cc3)CC2)cc1	cell-free assay	Ki	> 10 µM
O=C(c1ccccn1)N(Cc1cccs1)C1(C(=O)NC2CCCCC2)CCCCC1	β-arrestin recruitment, agonist	EC50	0.11 µM
O[C@@H]1[C@H](O)[C@@H]2C[C@@H]2[C@H]1n1cnc2c(NCc3cccc(Cl)c3)ncnc21	cell-free assay	Ki	> 10 µM
